According to ChEMBL document CHEMBL1137702, “Identification of hydrolytically stable and selective P2Y(1) receptor agonists” (Eur J Med Chem, 2009):
Active and inactive are the calls of the source. The rule behind the calls is not given here.

Experiments:
[1] = target: T1, Ectonucleoside triphosphate diphosphohydrolase 2 (Homo sapiens) (UniProt Q9Y5L3); assay: Activity of human NTPDase 2 expressed in human 293T cells assessed as drug hydrolysis at 100 uM after 20 mins relative to ATP; format: cell-based; design: scale not given: the % may be the effect or the level left
T1 sequence (whole entry): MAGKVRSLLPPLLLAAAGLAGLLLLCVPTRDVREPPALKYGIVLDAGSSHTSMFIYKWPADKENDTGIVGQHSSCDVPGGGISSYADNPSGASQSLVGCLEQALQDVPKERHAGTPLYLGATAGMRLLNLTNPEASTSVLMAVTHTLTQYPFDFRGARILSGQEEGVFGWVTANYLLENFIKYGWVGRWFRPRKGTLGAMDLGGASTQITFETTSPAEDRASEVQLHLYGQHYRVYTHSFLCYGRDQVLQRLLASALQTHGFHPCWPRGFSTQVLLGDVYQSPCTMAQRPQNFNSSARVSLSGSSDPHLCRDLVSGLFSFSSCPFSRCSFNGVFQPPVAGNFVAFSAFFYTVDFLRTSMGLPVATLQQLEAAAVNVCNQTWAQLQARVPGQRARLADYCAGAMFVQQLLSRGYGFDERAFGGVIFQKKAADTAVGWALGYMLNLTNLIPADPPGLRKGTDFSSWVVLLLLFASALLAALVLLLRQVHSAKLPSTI
How it was run: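 Human NTPDase1, 2, 3 or 8 in crude extracts of transfected 293T cells, pre-incubated 3 min at 37 °C in Tris-Ringer buffer pH 7.4. […] Untransfected-cell extract activity subtracted.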

[2] = target: P2Y purinoceptor 6 (Rattus norvegicus) (UniProt Q63371); assay: Agonist activity at rat P2Y6 receptor expressed in human 1321N1 cells assessed as increase in intracellular calcium concentration at 100 uM by dual-excitation spectrofluorimetric analysis; format: functional, cell-based
P2Y purinoceptor 6 (Rattus norvegicus), sequence (Q63371 whole entry): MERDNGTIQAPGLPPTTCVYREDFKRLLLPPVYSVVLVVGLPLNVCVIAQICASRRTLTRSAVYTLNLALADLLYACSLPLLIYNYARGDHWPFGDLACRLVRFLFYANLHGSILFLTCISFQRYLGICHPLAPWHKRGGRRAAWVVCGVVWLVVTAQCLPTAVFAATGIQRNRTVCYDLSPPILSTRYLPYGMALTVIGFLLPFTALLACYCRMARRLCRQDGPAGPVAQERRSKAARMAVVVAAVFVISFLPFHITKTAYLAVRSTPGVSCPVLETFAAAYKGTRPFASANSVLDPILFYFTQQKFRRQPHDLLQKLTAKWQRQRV

P2Y purinoceptor 4 [3] = target: T2, P2Y purinoceptor 4 (Homo sapiens, UniProt P51582); assay: Agonist activity at human P2Y4 receptor expressed in human 1321N1 cells assessed as increase in intracellular calcium concentration by dual-excitation spectrofluorimetric analysis; format: functional, cell-based
T2 sequence (P51582 whole entry): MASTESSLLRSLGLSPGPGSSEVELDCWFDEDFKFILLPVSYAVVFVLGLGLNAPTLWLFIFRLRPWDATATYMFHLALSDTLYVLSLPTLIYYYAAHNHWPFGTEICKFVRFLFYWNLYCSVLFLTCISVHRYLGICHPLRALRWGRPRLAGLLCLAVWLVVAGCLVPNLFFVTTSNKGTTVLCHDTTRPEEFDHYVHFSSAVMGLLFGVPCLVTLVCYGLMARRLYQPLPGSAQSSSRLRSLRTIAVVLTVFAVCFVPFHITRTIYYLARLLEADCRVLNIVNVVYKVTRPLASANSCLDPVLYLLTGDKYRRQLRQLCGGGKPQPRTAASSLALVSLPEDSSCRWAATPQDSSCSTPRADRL
How it was run: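 1321N1 astrocytoma cells stably expressing the receptor (turkey P2Y1, human P2Y2, human P2Y4, rat P2Y6) were grown with G-418 selection. Fura-2-loaded cell suspensions were exposed at 37 °C in 10 mM HEPES-buffered saline pH 7.4 with 1 mM CaCl2 and 1 mM MgCl2. Peak [Ca2+]i rise was measured over a range of concentrations to derive EC50.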

P2Y purinoceptor 2 = P2Y purinoceptor 2 (Homo sapiens, UniProt P41231); assay: Antagonist activity at human P2Y2 receptor expressed in human 1321N1 cells assessed as inhibition of UTP-induced increase in intracellular calcium concentration by dual-excitation spectrofluorimetric analysis; format: functional, cell-based
P2Y purinoceptor 2, sequence (P41231 whole entry): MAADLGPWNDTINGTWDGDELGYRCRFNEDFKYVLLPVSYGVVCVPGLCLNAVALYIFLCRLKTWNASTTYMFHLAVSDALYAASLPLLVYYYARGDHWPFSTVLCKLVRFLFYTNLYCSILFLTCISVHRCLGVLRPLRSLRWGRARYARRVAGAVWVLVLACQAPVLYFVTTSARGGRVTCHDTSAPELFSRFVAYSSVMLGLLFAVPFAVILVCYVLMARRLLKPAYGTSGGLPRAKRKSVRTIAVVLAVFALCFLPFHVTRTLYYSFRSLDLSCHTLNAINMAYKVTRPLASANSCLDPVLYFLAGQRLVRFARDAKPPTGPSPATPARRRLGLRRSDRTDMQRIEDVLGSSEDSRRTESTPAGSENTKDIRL
How it was run: (§1)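 Fura-2-loaded suspensions of stably transfected 1321N1 cells were assayed at 37 °C in HEPES-buffered saline pH 7.4 with 1 mM Ca2+ and Mg2+. […] [Ca2+]i was read by dual-excitation spectrofluorometry.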

P2Y purinoceptor 4 [4] = target: T2, P2Y purinoceptor 4; assay: Antagonist activity at human P2Y4 receptor expressed in human 1321N1 cells assessed as inhibition of UTP-induced increase in intracellular calcium concentration by dual-excitation spectrofluorimetric analysis; format: functional, cell-based; how it was run: as §1
[5] = target: T1, Ectonucleoside triphosphate diphosphohydrolase 2 (Homo sapiens); assay: Inhibition of human NTPDase 2 expressed in human 293T cells; format: cell-based
[6] = target: T3, Ectonucleoside triphosphate diphosphohydrolase 3 (Homo sapiens) (UniProt O75355); assay: Inhibition of human NTPDase 3 expressed in human 293T cells; format: cell-based
T3 sequence (whole entry): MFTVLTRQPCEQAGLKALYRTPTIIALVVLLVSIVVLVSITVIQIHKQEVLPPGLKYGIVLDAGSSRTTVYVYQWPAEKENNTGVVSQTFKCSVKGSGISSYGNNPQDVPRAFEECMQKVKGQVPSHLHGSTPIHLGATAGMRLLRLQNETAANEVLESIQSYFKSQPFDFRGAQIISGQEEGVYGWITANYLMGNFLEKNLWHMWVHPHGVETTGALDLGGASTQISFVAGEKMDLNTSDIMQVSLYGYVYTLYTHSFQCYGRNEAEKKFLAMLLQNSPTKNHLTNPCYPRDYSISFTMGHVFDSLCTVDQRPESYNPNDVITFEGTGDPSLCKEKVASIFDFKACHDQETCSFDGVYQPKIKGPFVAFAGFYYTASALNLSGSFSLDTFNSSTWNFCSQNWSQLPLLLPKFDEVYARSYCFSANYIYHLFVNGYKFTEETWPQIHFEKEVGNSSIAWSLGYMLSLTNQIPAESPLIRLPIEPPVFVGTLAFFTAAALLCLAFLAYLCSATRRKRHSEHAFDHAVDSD

[7] = target: T4, Ectonucleotide pyrophosphatase/phosphodiesterase family member 1 (Homo sapiens) (UniProt P22413); assay: Inhibition of human NPP1 expressed in human 293T cells; format: cell-based
T4 sequence (whole entry): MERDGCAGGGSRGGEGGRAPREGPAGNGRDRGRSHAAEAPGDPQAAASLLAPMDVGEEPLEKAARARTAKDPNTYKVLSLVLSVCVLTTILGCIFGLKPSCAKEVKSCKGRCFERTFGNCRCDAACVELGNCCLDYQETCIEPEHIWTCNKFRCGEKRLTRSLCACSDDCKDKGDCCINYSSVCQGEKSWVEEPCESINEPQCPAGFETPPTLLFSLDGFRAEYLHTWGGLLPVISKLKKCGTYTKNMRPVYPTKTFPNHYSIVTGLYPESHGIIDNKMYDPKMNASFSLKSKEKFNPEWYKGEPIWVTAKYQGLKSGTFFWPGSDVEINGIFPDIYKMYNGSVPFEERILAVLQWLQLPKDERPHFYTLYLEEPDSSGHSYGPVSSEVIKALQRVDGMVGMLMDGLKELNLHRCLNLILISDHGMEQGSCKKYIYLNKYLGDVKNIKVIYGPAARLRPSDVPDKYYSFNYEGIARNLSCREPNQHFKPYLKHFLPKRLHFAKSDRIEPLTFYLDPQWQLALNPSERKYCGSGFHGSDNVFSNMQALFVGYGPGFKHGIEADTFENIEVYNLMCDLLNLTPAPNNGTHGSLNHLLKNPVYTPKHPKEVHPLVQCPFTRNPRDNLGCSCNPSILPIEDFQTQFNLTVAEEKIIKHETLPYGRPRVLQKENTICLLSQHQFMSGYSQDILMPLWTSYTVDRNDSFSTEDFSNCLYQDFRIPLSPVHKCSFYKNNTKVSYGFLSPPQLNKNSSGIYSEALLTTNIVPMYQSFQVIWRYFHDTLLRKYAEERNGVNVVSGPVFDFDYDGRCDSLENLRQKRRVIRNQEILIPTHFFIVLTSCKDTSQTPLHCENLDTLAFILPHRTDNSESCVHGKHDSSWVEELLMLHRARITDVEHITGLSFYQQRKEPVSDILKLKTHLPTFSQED

[8] = target: P2Y purinoceptor 1 (Meleagris gallopavo) (UniProt P49652); assay: Agonist activity at turkey P2Y1 receptor expressed in human 1321N1 cells assessed as increase in intracellular calcium concentration by dual-excitation spectrofluorimetric analysis; format: functional, cell-based
P2Y purinoceptor 1 (Meleagris gallopavo), sequence (P49652 whole entry): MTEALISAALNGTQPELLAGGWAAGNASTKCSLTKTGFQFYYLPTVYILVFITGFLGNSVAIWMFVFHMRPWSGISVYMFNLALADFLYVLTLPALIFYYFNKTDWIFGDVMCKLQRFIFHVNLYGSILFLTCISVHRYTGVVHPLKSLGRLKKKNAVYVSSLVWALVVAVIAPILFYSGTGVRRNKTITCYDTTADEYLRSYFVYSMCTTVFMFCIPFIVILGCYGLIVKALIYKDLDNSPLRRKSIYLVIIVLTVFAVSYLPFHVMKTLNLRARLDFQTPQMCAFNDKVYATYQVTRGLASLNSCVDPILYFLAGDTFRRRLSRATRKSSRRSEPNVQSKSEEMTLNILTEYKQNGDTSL

SMILES | Activity [1] [%] | Activity [2] | Activity (P2Y purinoceptor 4 [3]) | Activity (P2Y purinoceptor 2) | Activity (P2Y purinoceptor 4 [4]) | Activity [5] | Activity [6] | Activity [7] | Activity [8]
CSc1nc(N)c2ncn([C@@H]3O[C@H](COP(=O)(O)OP(=O)(O)CP(=O)(O)O)[C@@H](O)[C@H]3O)c2n1 | 2 | Active | inactive | inactive | inactive | inactive | inactive | inactive | 
BP(=O)(OC[C@H]1O[C@@H](n2cnc3c(N)ncnc32)[C@H](O)[C@@H]1O)OP(=O)(O)CP(=O)(O)O (stereo partly specified) | 1 |  | inactive | inactive | inactive | inactive | inactive | inactive | inactive
BP(=O)(OC[C@H]1O[C@@H](n2cnc3c(N)nc(SC)nc32)[C@H](O)[C@@H]1O)OP(=O)(O)CP(=O)(O)O (single isomer, unassigned; diastereomer A) | 1 |  | inactive | inactive | inactive | inactive | inactive | inactive | inactive
BP(=O)(OC[C@H]1O[C@@H](n2cnc3c(N)nc(SC)nc32)[C@H](O)[C@@H]1O)OP(=O)(O)CP(=O)(O)O (single isomer, unassigned; diastereomer B) | 1 | Active | inactive | inactive | inactive | inactive | inactive | inactive | 
BP(=O)(OC[C@H]1O[C@@H](n2cnc3c(N)ncnc32)[C@H](O)[C@@H]1O)OP(=O)(O)CP(=O)(O)O (single isomer, unassigned; diastereomer B) | 0 | Active | inactive | inactive | inactive | inactive | inactive | inactive | inactive
